Only some compounds are listed: those with a hit (about 2% of all), similar ones and a draw of the others.
PKA-R2B act: activators of human PKA-R2B complex. P22694+P31323. PKA-R2B holoenzyme dissociation, Cy5-IP20 fluorescence polarization; R2B truncated from residue 108, S112A mutant; 0% DMSO only, 100% 113 µM cGMP. activation, % at 11.4 µM. 0.079% of 340,000 active. AID 504700;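 active = activation above a cutoff set at the mean over all compounds plus 3 SD, cut at about 18% in these data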;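 note: higher means more holoenzyme dissociation and a rise in polarization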
Target sequence (P31323 whole entry, looked up, other chains not shown, the tested form may be a part): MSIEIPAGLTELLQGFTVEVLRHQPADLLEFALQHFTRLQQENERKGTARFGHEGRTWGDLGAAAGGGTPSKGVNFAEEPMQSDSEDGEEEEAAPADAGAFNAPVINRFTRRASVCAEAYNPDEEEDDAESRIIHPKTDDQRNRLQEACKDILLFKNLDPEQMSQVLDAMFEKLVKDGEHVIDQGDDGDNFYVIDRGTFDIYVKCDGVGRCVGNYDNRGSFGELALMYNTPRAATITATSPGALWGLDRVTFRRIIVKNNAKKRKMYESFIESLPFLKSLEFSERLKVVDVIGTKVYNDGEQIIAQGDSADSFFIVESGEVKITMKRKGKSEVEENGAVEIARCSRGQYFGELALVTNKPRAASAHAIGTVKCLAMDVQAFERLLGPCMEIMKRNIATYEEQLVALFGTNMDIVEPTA
CAL PDZ FP-1: human CAL PDZ-peptide interaction inhibition | Q9HD26 | purified CAL PDZ, TMR-peptide fluorescence polarization, 1 h | inhibition, % at 20 µM | 0.02% of 330,000 active;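 active = highest replicate inhibition of at least 40%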
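System: tagged CAL PDZ domain. Schedule: 1 h room-temperature incubation prior to read. Signal: fluorescence polarization (mP). Measure: percent inhibition from loss of millipolarization.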
NTR1 ag: activates human neurotensin receptor 1. P30989. NTR1-U2OS beta-arrestin-GFP spot imaging, agonist mode. activation, % at 20 µM. 0.17% of 330,000 active. AID 493036;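 active = activation at or above 40% of the spot to cytoplasm intensity ratio, with at least 20 cells analyzed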
dFosB act-1: enhances mouse delta FosB homodimer DNA binding; P13346; purified delta FosB, TAMRA-CDK5 oligo fluorescence polarization; percent of positive-control signal above neutral wells; activation, % at 25 µM; 0.99% of 340,000 active; AID 493131;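 active = mean activation above about 17%, with every replicate also reaching it, limit read from the data, passing the limit was not always enough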
CAL PDZ FP-2: inhibitors of human CAL PDZ peptide binding. AID 602252. inhibition, % at 24.9 µM. purified CAL PDZ, TMR-peptide fluorescence polarization, 1 h. 0.92% of 300,000 active. Q9HD26;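 active = mean inhibition of at least 30% with at least half of replicates also reaching 30%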
PKA-R1A act: activates the PKA-R1A holoenzyme complex; 0.083% of 340,000 active; activation, % at 11.4 µM; PKA-R1A dissociation, Cy5-IP20 fluorescence polarization; scaled: DMSO 0%, 113 µM cGMP 100%; AID 504707; P00514+P68181;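 active = percent activation above the mean of all tested compounds plus 3 SD, cut at about 19% in these data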;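 note: higher means more PKAc released from R1A so a rise in polarization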
NTR1 ag conf: confirmation of agonists of human NTR1; shares compounds with NTR1 ag; NTR1-U2OS beta-arrestin-GFP translocation imaging; activation, % at 20 µM; 38% of 480 active; AID 504550;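 active = mean activation at 20 µM of at least 40%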
dFosB act-2: activators of mouse delta FosB homodimer DNA binding; shares compounds with dFosB act-1; AID 588690; activation, % at 24.9 µM; 2,400 tested, under 10 active; purified delta FosB, TAMRA-CDK5 oligo fluorescence polarization; normalised: neutral wells 0, positive control 100;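 active = highest replicate activation at or above 34% and every replicate reaching that threshold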;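 note: higher polarization means more probe DNA bound by delta FosB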
Of the large screens only hits and unclear results are named; the others gave an inactive call (follow-up assays come after a bar, where shown).

Cn1c(=O)c2sccc2n2c(CCCC(=O)NC3CCN(Cc4ccccc4)CC3)nnc12	none
CCn1cc(C(=O)NCCCOC)c(=O)c2cc(S(=O)(=O)N3CCCC3)ccc21	none
O=C(Cc1cccs1)Nc1nc(-c2ccc(F)c(F)c2)cs1	NTR1 ag 52 | NTR1 ag conf inactive
CCCOc1ccc(/C(CC)=N/NC(=O)C2(C)CC2(Br)Br)cc1 (centres undefined)	NTR1 ag 42 (no result: CAL PDZ FP-2) | NTR1 ag conf inactive
FC(F)(F)c1ccc(N2CCOCC2)c(Nc2nc3ccccc3n3cnnc23)c1	NTR1 ag 45 | NTR1 ag conf inactive
O=C(Nc1ccc(Oc2ccccc2)cc1)c1ccc(Cn2c(=O)[nH]c3ccsc3c2=O)cc1	dFosB act-1 62 (no result: CAL PDZ FP-2) | dFosB act-2 inactive
COc1cccc(-c2c(-c3cc(OC)cc(OC)c3)n(C)c3ccc(-c4cnc(N5CCOCC5)nc4)cc23)c1	none
Cc1cc(C)n(-c2nc(Nc3ccccc3C(F)(F)F)nc(-n3nc(C)cc3C)n2)n1	NTR1 ag 57 | NTR1 ag conf 43
CN1C(=O)[C@H]2[C@@H](c3ccc(C(F)(F)F)cc3)N[C@]3(CCCN(Cc4ccco4)C3=O)[C@H]2C1=O	none (no result: CAL PDZ FP-1, NTR1 ag, dFosB act-1, CAL PDZ FP-2)
COc1ccc(Cn2c(SCc3cc(C)ccc3C)nc3cc(OC)c(OC)cc3c2=N)cc1	NTR1 ag 48.2, dFosB act-1 40.4 | NTR1 ag conf inactive
Cc1ccc(-c2csc(-c3c[nH]c4ccccc34)n2)c(C)c1	NTR1 ag 46 | NTR1 ag conf inactive
CC1CCCCC1NC(=O)c1cc(S(=O)(=O)N2CCOCC2)ccc1Cl (centres undefined)	none (no result: CAL PDZ FP-2)
Cc1sc2ncnc(SCC(=O)c3ccc(Cl)s3)c2c1C	none (no result: PKA-R2B act, CAL PDZ FP-1, dFosB act-1, CAL PDZ FP-2, PKA-R1A act)
COc1cc(OC)c2cc(C(=O)N/N=C/c3cccc(OC)c3O)[nH]c2c1	NTR1 ag 60.2 | NTR1 ag conf 72.7
Cn1c(CC(=O)Nc2ccccc2F)nnc1SCC(=O)Nc1nncs1	none
CCn1nc(C(=O)N2CCN(Cc3nc4ccccc4s3)CC2)c2ccccc2c1=O	none
Cc1ccccc1C(=O)c1cccn1CC(=O)NCCCN1CCCCC1	none
O=C(/C=C\c1ccccc1)NCC(=O)N/N=C/c1ccc(O)cc1O	NTR1 ag 66 | NTR1 ag conf 55
Cc1cc2c(cc1C)CSC(c1ccccc1O)SC2	NTR1 ag 51.1 | NTR1 ag conf inactive
CCn1c(=O)c(C(=O)NCc2ccccc2)c(O)c2ccccc21	none
CCOC(=O)c1cc(-c2ccc(/C=N\n3cnnc3)o2)ccc1Cl	none
O=C(C1CCCO1)N1CCN(C(=S)Nc2cccc(F)c2)CC1 (centres undefined)	none
COc1ccc(OC)c(NC(=O)COC(=O)c2c3c(nc4ccccc24)CCCC3)c1	NTR1 ag 41 (no result: CAL PDZ FP-2) | NTR1 ag conf inactive
COCCCNC(=S)N(CCCO)Cc1cc2cc3c(cc2[nH]c1=O)OCO3	none
CC1(c2ccccc2)CC(C)(C)n2c(O)c(C3=NC(=S)NC3=O)c3cccc1c32 (centres undefined)	NTR1 ag 42 | NTR1 ag conf inactive
COc1ccc(S(=O)(=O)N2CCCCCC2)cc1C(=O)N1CCN(c2ccc(F)cc2)CC1	none (no result: NTR1 ag)
O=C(Nc1ccc(N2CCOCC2)cc1)c1ccc(S(=O)(=O)NCc2ccco2)cc1	none
CCn1c(SCC(=O)NC2=NCCS2)nnc1C(C)NC(=O)c1ccc(Cl)cc1 (centres undefined)	NTR1 ag 42 | NTR1 ag conf inactive
CCOC(=O)c1cc(-c2ccc(/C=C3/C(=O)N(c4ccc(C(=O)O)cc4)N=C3C)o2)ccc1Cl	NTR1 ag 56.4 | NTR1 ag conf 46.7
COc1ccc(S(=O)(=O)N(C)C[C@H]2Oc3c(NC(=O)Nc4ccccc4)cccc3C(=O)N([C@H](C)CO)C[C@@H]2C)cc1	none (no result: NTR1 ag)
CCn1cc(C(=O)NCc2ccc(OC)cc2)c(=O)c2ccc(C)nc21	none (no result: CAL PDZ FP-2)
O=C(COc1ccccc1[N+](=O)[O-])Nc1ccc(NC(=O)c2cc3ccccc3o2)cc1	NTR1 ag 40, dFosB act-1 54 | NTR1 ag conf inactive | dFosB act-2 inactive
O=C1NC(=O)/C(=C\c2ccccc2OCc2ccc([N+](=O)[O-])cc2)N1	none
COc1ccc(Cn2c(-c3ccc(C)cc3)nc3c(c(=O)c4ccccc4n3C)c2=O)cc1	NTR1 ag 41 | NTR1 ag conf inactive
c1ccc(N2CCCCC2)c(Nc2nc3ccccc3n3cnnc23)c1	NTR1 ag 40 | NTR1 ag conf inactive
CCOC(=O)C1=C(COC(=O)CCCOc2ccccc2)NC(=O)NC1C (centres undefined)	none
COc1ccc(/C=N/NC(=O)c2cc3c(ccc4ccccc43)o2)cc1OC	dFosB act-1 77 | dFosB act-2 inactive
CCCN(CCC)CCCNC(=S)Nc1ccc2nc(N3CCN(C)CC3)cc(C)c2c1	none
CCCCNc1c(-c2cccc(-c3cc(C(C)=O)cs3)c2)nc2ccc(C)cn12	NTR1 ag 41 | NTR1 ag conf inactive
CC1=NOC(=O)/C1=C\c1ccc(-c2cc(Cl)ccc2Cl)o1	NTR1 ag 44 | NTR1 ag conf 65
Cc1sc2ncnc(SCC(=O)c3ccc(O)cc3O)c2c1C	dFosB act-1 40 | dFosB act-2 inactive
COCCCn1c(SCc2cccc(C(F)(F)F)c2)nc2cc(OC)c(OC)cc2c1=N	NTR1 ag 59.8 | NTR1 ag conf inactive
COc1ccc(N2C[C@H](Cc3ccccc3)[C@@H](CC(=O)Nc3ccccc3)C2=O)cc1	none (no result: CAL PDZ FP-1, NTR1 ag, dFosB act-1, CAL PDZ FP-2)
CC(C)CNC(=S)N(CCN(C)C)Cc1cc2cc3c(cc2[nH]c1=O)OCO3	none (no result: CAL PDZ FP-2)
COc1ccc(-c2csc(=Nc3ccccc3)n2CCO)cc1	none (no result: CAL PDZ FP-2)
COCCCNC(=O)c1cn(CCOC)c(=O)c2c1c1ccccc1n2C	none
CCCCCc1c2c(cc(O)c1C(=O)O)OC(=O)c1cc(C(=O)CCCC)c(OC)cc1O2	NTR1 ag 47.8 | NTR1 ag conf inactive
COc1ccc(-n2c(=O)c3c4c(sc3n(CC(N)=O)c2=O)CCCCC4)cc1	dFosB act-1 30 | dFosB act-2 inactive
